What was measured:
[1] = molecular target: T1, Caspase-6 (Homo sapiens, UniProt P55212); assay: Inhibition of caspase 6
T1 sequence (P55212 whole entry): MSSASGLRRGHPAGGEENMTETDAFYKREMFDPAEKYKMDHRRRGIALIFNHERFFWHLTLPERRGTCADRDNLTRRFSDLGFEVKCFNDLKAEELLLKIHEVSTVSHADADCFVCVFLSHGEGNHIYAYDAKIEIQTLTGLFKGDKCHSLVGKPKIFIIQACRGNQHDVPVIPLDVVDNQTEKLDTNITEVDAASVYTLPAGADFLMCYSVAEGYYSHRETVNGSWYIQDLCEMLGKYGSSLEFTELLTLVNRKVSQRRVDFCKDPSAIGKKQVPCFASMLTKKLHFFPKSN
Method in brief: (§1)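 Recombinant human caspase-1, -6 or -8 at 0.5 units per assay, preincubated 10 min at 37 °C with compound in DMSO at single doses from 5 pM to 500 µM. Fluorogenic AMC substrate then added at 10 µM final (caspase-1 Ac-YVAD-AMC, caspase-6 Ac-VEID-AMC, caspase-8 Ac-IETD-AMC) for a further 10 min. Read-out was AMC fluorescence. IC50 taken by nonlinear regression.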

[2] = molecular target: Caspase-8 (Homo sapiens, UniProt Q14790); assay: Inhibition of caspase 8; method in brief: as §1
[3] = molecular target: T2, Caspase-1 (Homo sapiens, UniProt P29466); assay: Inhibition of caspase 1; method in brief: as §1
T2 sequence (P29466 whole entry): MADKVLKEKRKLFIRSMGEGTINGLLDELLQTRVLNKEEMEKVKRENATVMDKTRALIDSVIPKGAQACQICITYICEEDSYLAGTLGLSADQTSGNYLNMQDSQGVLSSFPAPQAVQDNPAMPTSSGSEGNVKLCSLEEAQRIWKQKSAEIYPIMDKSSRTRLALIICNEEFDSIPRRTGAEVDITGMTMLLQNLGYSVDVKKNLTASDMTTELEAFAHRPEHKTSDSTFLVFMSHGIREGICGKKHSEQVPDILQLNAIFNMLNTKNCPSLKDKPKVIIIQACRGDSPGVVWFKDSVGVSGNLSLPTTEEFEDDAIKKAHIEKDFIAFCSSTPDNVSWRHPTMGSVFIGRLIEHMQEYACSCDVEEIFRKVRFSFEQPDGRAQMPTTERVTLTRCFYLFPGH

Measured: IC50

Caspase-8, sequence (Q14790 217-374 limits assumed): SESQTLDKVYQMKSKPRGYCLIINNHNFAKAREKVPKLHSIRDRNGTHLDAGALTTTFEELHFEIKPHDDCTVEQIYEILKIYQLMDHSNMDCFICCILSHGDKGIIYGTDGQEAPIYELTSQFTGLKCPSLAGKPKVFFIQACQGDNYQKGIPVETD
Caspase-8, sequence (Q14790 385-479 limits assumed): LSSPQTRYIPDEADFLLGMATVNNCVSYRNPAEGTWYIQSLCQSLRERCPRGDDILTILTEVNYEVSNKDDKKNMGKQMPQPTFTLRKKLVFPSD

CCC[CH2][Sn]([CH2]CCC)([CH2]CCC)[c]1ccc(CN2C(=O)C(=O)c3cc(S(=O)(=O)N4CCC[C@H]4COC)ccc32)cc1 [(S)-5-[1-(2-methoxymethylpyrrolidinyl)sulfonyl]-1-(4-(tributylstannyl)benzyl)isatin]
> 500 µM: all assays above

CCC[CH2][Sn]([CH2]CCC)([CH2]CCC)[c]1ccc(CN2C(=O)C(=O)c3cc(S(=O)(=O)N4CCC[C@H]4COc4ccccc4)ccc32)cc1 [(S)-5-[1-(2-phenoxymethylpyrrolidinyl)sulfonyl]-1-(4-(tributylstannyl)benzyl)isatin]
> 500 µM: all assays above

— BindingDB's records for doi:10.1021/jm051217c (University Hospital of The Westfälische …, 2006)
